One series has as its system HeLa. Description: Antiproliferative activity against human HeLa cells assessed as inhibition of cell proliferation after 72 hrs by MTT assay. Type of series: functional, cell-based. In a few lines:
(§1)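 Cells grown as monolayers in DMEM with 10% FBS, 2 mM L-glutamine, penicillin/streptomycin, 37 °C, 5% CO2. Seeded at 5000/well on day 0. Compounds added after 24 h as five serial dilutions (0,01 to 100 µM), DMSO ≤0.1%, then 72 h. MTT read-out converted to percentage growth. IC50 by linear regression; quadruplicates in three experiments.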

Series [1] concerns SW-620. As to the kind of experiment: Induction of apoptosis in human SW620 cells assessed as enlarged cells level at 50 uM after 24 hrs by Annexin V-Fluos staining based fluorescent microscopy. Type of series: functional, cell-based. The method in brief: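 Cells seeded on chamber slides at 4000 per well and treated 24 h (HepG2 at 25 or 50 µM; SW620 at 50 µM). Incubated 15 min with Annexin V-Fluos reagent plus propidium iodide, washed in PBS, and examined by fluorescence microscopy for morphology and labelling.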

For series [2], the system named is SW-620. As to the kind of experiment: Induction of cell cycle arrest on human SW620 cells assessed as accumulation at G2/M phase at 20 uM after 48 hrs by propidium iodide staining based flow cytometry (reference value: 22.5 +/- 0.9%). Type of series: functional. As to conditions: in the assay text read “after 24 hrs” for “after 48 hrs”. In a few lines:
(§2)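 HepG2 or SW620 cells were seeded at 25000 per well. After 24 h they were treated, then harvested 24 or 48 h later. Attached cells were trypsinized, pooled with floating cells, PBS-washed and fixed in 70% ethanol. Cells were stained with PI 1 µg/mL plus RNase A 0.2 µg/mL, and 10 000 events were acquired by flow cytometry. Phase percentages come from DNA histograms, in duplicate, with ANOVA at p < 0.05.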

The subject of series [3] is SW-620. As to the kind of experiment: Induction of cell cycle arrest on human SW620 cells assessed as accumulation at S phase at 50 uM after 48 hrs by propidium iodide staining based flow cytometry (reference value: 39.4 +/- 0.2%). The class given is functional. As to conditions: in the assay text read “after 24 hrs” for “after 48 hrs”. In a few lines: as §2
Series [4] concerns SW-620. Description: Induction of cell cycle arrest on human SW620 cells assessed as accumulation at subG1 phase at 20 uM after 48 hrs by propidium iodide staining based flow cytometry (reference value: 12.1 +/- 0.3%). The class given is functional. The following applies: in the assay text read “after 24 hrs” for “after 48 hrs”. The method in brief:
as §2

Series [5] is described as follows: (§3) Antiproliferative activity against human SW620 cells assessed as inhibition of cell proliferation after 72 hrs by MTT assay. Type of series: functional, cell-based, SW-620. As to conditions: Homo sapiens, SW-620, 72 h. The method in brief:
as §1

For series [6], the system named is SW-620. Described as §3. Type of series: functional, cell-based. The method in brief: as §1
Series [7] relates to SW-620. As to the kind of experiment: Induction of cell cycle arrest on human SW620 cells assessed as accumulation at G1 phase at 50 uM after 48 hrs by propidium iodide staining based flow cytometry (reference value: 38.1 +/- 1.1%). As to conditions: in the assay text read “after 24 hrs” for “after 48 hrs”. The class given is functional. In a few lines:
as §2

Series [8] has as its system SW-620. As to the kind of experiment: Induction of cell cycle arrest on human SW620 cells assessed as accumulation at S phase at 20 uM after 48 hrs by propidium iodide staining based flow cytometry (reference value: 39.4 +/- 0.2%). Type of series: functional. The following applies: in the assay text read “after 24 hrs” for “after 48 hrs”. In a few lines: as §2
The test system of the next series is MCF7. Description: Antiproliferative activity against human MCF7 cells assessed as inhibition of cell proliferation after 72 hrs by MTT assay. Type of series: functional, cell-based. In a few lines: as §1
For series [9], the system named is Calf thymus DNA. As to the kind of experiment: Binding affinity to calf thymus DNA assessed as change in melting temperature at drug/ base pair ratio of 0.5 by spectrophotometry. Type of series: nucleic-acid assay. The following applies: Bos taurus. In a few lines: (§4)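 CT-DNA absorbance followed at 260 nm from 20 to 100 °C, rising 1 °C per min, in BPE buffer, with or without compound at drug/base-pair ratio 0.25 or 0.5. Tm taken as midpoint of the hyperchromic transition from first-derivative plots. ΔTm is Tm with compound minus Tm of DNA alone.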

A further series relates to Nucleic Acid. Description: Induction of DNA intercalation in supercoiled pUC19 DNA in presence of human topoisomerase 1 assessed as effect on topoisomerase 1-mediated DNA relaxation at 5 to 50 uM by agarose gel electrophoresis. The class given is nucleic-acid assay. As to conditions: Escherichia coli. The method in brief:
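Supercoiled pUC19 incubated with human topoisomerase I and graded compound concentrations. Stopped with SDS/proteinase K. DNA forms resolved on 1% agarose in TBE, 2 h at 120 V, stained post-run with ethidium bromide and viewed under UV. Camptothecin was the topo I poison control.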

The test system of another series is BJ. Description: Antiproliferative activity against human BJ cells assessed as inhibition of cell proliferation after 72 hrs by MTT assay. The class given is cell-based. As to conditions: 72 h. The method in brief: as §1
Series [10] has as its system Calf thymus DNA. As to the kind of experiment: Binding affinity to calf thymus DNA at 50 uM circular dichroism spectroscopy. Type of series: nucleic-acid assay. The following applies: Bos taurus. In a few lines:
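CD spectra recorded from 480 to 230 nm, 10 mm path, 20 °C, in BPE buffer. CT-DNA (50 µM) incubated with compound rising from 1 to 60 µM or to 80 µM. Compound without DNA served as the control for intrinsic CD.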

Series [11] concerns Calf thymus DNA. Description: Binding affinity to calf thymus DNA assessed as change in melting temperature at drug/ base pair ratio of 0.25 by spectrophotometry. The class given is nucleic-acid assay. The following applies: Bos taurus. In a few lines: as §4
In series [12] the test system is SW-620. Description: Induction of cell cycle arrest on human SW620 cells assessed as accumulation at subG1 phase at 50 uM after 48 hrs by propidium iodide staining based flow cytometry (reference value: 12.1 +/- 0.3%). The class given is functional. As to conditions: in the assay text read “after 24 hrs” for “after 48 hrs”. In a few lines:
as §2

For series [13], the target named is T1, DNA topoisomerase 1 (Homo sapiens) (UniProt P11387).
T1 sequence (whole entry): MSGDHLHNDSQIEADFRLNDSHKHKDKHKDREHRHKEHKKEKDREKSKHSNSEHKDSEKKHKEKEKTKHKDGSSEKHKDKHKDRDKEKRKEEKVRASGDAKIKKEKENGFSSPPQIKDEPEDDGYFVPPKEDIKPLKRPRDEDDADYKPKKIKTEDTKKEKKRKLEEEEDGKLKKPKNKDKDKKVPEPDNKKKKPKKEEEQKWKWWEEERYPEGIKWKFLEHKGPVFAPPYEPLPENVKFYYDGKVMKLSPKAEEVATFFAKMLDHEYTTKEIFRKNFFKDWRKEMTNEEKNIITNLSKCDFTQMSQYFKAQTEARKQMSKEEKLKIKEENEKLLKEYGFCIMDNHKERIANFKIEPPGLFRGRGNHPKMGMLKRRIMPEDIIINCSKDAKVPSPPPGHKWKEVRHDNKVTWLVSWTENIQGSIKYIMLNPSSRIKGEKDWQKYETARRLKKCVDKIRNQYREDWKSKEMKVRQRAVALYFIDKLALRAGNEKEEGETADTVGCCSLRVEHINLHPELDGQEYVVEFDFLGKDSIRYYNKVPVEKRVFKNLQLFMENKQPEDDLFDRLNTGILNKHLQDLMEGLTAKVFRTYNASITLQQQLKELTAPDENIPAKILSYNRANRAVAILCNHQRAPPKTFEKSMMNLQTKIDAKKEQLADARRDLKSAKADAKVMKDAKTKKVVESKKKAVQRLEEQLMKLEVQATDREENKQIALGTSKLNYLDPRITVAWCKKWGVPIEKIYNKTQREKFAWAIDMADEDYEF
As to the kind of experiment: Inhibition of human topoisomerase 1 assessed as topoisomerase poison activity by measuring generation of open circular DNA using supercoiled pUC19 DNA at 5 to 50 uM by agarose gel electrophoresis. The method in brief:
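Supercoiled pUC19 plasmid was incubated with human topoisomerase I and graded compound concentrations. Reactions were stopped with SDS and proteinase K. DNA forms were resolved on 1% agarose in TBE (2 h, 120 V), post-stained with ethidium bromide and photographed under UV. Poisoning was read as appearance of nicked DNA, with camptothecin as the positive control.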

For series [14], the system named is SW-620. As to the kind of experiment: Induction of cell cycle arrest on human SW620 cells assessed as accumulation at G2/M phase at 50 uM after 48 hrs by propidium iodide staining based flow cytometry (reference value: 22.5 +/- 0.9%). Type of series: functional. As to conditions: in the assay text read “after 24 hrs” for “after 48 hrs”. In a few lines: as §2

Another series relates to HepG2. As to the kind of experiment: Antiproliferative activity against human HepG2 cells assessed as inhibition of cell proliferation after 72 hrs by MTT assay. Type of series: functional, cell-based. In a few lines:
as §1

For series [15], the system named is SW-620. Description: Induction of cell cycle arrest on human SW620 cells assessed as accumulation at G1 phase at 20 uM after 48 hrs by propidium iodide staining based flow cytometry (reference value: 38.1 +/- 1.1%). The class given is functional. The following applies: in the assay text read “after 24 hrs” for “after 48 hrs”. The method in brief:
as §2

Active and inactive are the calls of the source. No cut-off for these calls is given here.

Turning to `Cl.c1ccc2c(c1)CN(c1ccc(C3=NCCN3)nc1)/C2=N/c1ccc(C2=NCCN2)nc1`, the inhibition entry in the series with HeLa, in the series with SW-620 [6], in the series on MCF7 and in the series on HepG2 was “Dose-dependent effect” throughout. The IC50 in the series on HeLa (Homo sapiens, HeLa, 72 h) stood at 6.25 µM; in series [5], 5.26 µM; in the series with MCF7 (Homo sapiens, MCF7, 72 h), 3.76 µM; in the series on BJ (Homo sapiens, BJ), 4.26 µM; in the series with HepG2 (HepG2, 72 h), 20.5 µM. In addition, the result in the series with SW-620 [1], with Nucleic Acid and in the series on Calf thymus DNA [10] was Active. Besides, the Activity in the series with SW-620 [2] was 40%; in the series on SW-620 [3], 36.2%; in the series with SW-620 [4], 7.5%; with SW-620 [7] it was 22.1%; in the series with SW-620 [8], 40.4%; in the series on SW-620 [12] it was 7.8%. In addition, the Activity turned out to be 41.7% with SW-620 [14] and 19.6% with SW-620 [15]. The ΔTm with Calf thymus DNA [9] was 17.3 °C; in the series with Calf thymus DNA [11], 12.2 °C. Further, the “inhibition (INH)” value with BJ (human, bj) is “Dose-dependent effect”. For the same compound, the inhibition entry in series [13] was “inactive”.

For the origin of these results see ChEMBL document CHEMBL3352181, “Novel phenyl and pyridyl substituted derivatives of isoindolines: Synthesis, antitumor activity and DNA binding features” (Eur J Med Chem, 2014).
